Screening data from PubChem BioAssay.
p-CIP stab down = p/CIP protein destabilization; Q05BA5; F442A p/CIP-EGFP cells, EGFP fluorescence, 16 h; decrease of EGFP signal, % at 10 µM; actives 0.01% (n = 290,000); AID 1984;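 active = EGFP signal decrease of at least 30% at 10 µM or well 3 SD below plate mean, unless failing retest; inactive = the rest, including hits failing retest or dose response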
Target sequence (Q05BA5 1-1403): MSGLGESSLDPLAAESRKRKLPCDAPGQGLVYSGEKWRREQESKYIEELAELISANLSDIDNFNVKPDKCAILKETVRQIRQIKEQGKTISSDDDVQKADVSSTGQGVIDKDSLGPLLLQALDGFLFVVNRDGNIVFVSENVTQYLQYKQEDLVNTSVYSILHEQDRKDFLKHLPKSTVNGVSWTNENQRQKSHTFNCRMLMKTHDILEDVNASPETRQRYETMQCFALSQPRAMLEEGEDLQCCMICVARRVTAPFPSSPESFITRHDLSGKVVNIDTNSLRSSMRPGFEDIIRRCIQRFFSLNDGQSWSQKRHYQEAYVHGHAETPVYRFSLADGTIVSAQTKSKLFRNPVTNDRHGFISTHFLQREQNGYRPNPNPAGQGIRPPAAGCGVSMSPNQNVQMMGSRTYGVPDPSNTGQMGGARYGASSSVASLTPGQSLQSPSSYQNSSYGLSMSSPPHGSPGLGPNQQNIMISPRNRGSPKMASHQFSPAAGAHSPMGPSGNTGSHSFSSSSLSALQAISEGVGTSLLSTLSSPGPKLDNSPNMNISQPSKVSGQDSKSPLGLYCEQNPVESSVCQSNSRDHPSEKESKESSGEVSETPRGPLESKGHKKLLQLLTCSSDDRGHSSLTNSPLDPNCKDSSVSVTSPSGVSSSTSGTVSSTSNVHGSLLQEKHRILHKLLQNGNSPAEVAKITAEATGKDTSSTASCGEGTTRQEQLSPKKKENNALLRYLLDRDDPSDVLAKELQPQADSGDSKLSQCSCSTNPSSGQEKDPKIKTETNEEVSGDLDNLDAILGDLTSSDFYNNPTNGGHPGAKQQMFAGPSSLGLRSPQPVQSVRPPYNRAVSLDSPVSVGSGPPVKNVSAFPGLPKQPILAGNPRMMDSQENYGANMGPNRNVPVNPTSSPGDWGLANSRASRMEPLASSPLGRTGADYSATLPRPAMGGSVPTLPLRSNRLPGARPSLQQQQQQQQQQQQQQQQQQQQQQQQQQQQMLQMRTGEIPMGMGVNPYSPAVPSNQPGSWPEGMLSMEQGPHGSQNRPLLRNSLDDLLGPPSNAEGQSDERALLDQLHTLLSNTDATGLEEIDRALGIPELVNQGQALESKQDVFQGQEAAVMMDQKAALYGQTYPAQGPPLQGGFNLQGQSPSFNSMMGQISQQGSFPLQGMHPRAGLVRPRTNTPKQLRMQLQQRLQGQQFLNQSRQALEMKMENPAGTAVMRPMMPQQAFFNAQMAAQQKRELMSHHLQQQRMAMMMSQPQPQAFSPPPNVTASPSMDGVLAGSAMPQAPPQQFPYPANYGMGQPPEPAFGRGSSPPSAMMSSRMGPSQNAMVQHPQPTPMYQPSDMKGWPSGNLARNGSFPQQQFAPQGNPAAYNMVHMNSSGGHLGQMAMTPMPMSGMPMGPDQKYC
CHOP inh = inhibitors of CHOP induction in ER stress response; actives 3.8% (n = 220,000); inhibition, % at 10 µM; CHO-K1 CHOP-promoter luciferase, tunicamycin-induced, 15-18 h; AID 2732;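 active = compounds that reduced the stress-induced luciferase reporter signal by more than about 70% of percent inhibition, limit read from the data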;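 also: 0% = tunicamycin plus vehicle and 100% = wells without tunicamycin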
Beta2AR agonist = agonists of human beta-2 adrenergic receptor inducing internalization. P07550. Am2.2-beta2AR cells, FAP receptor internalization, flow cytometry. response, % (concentration not given with the values). actives 0.43% (n = 340,000). AID 504454;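 active = response above a set limit, near 3 SD of response in nonfluorescent compounds, cut at about 42% in these data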
CHOP UPR activ = apoptotic UPR (CHOP) activation | activation, % at 10 µM | actives 0.34% (n = 330,000) | AID 449763 | CHO-CHOP luciferase reporter, luminescence; percent of tunicamycin response over DMSO baseline;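 active = at 10 µM dose, activation of 40% or more, normalized to positive control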;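 also: 100% = tunicamycin at 10 µg/mL and 0% = DMSO alone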
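Material: CHO-CHOP cells, stable luciferase reporter of PERK-eIF2a-CHOP signalling; quantity: 500 reporter cells seeded per well; buffer or medium: F12 medium containing 10% fetal bovine serum; compound: one dose, 10 µM in 0.5% DMSO; incubation: 6 h compound treatment, 37 °C; measured by: Steady-Glo luciferase luminescence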
XBP1 UPR activ = activators of adaptive arm of unfolded protein response (XBP1); actives 0.33% (n = 330,000); activation, % at 20 µM; AID 463104; CHO-XBP1 luciferase reporter, IRE1-XBP1 UPR activation, luminescence; percent of tunicamycin response, DMSO as zero;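 active = versus positive control, 20 µM dose yields 30% or more activation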;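 also: 100% = tunicamycin at 10 µg/mL and 0% = DMSO only wells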
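Material – CHO cell line with stable XBP1 luciferase reporter · Buffer or medium – F12 plus 10% FBS · Compound – single point, 20 µM final compound, 1% DMSO · Schedule – 16-18 h cell attachment at 37 °C, then 6 h compound exposure · Signal – Steady-Glo luminescence read · Benchmarks – high control tunicamycin 10 µg/mL final, low control DMSO vehicle only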
Dynein cargo inh = blocks dynein driven cargo transport along microtubules | actives 0.47% (n = 220,000) | AID 1381 | z-score, hits read low | 3617.4 mouse cells, GR-EGFP nuclear translocation imaging; test concentration mostly 20 µM; stimulated with dexamethasone, 1 µM; hits give low values;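 active = plate z-score of nuclear minus cytoplasmic receptor signal below a set negative limit, without overly bright fluorescence or cell loss, cut at about -3.5 in these data, passing the limit was not always enough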;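 also: z-score of nuclear minus cytoplasmic ring GR-EGFP intensity difference per well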
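Buffer or medium: tet-free, stripped-serum medium; reagent: dexamethasone at 1.0 µM final, 30 min; incubation: 48 h induction, 1 h compound, 30 min dex at 37 °C; measured by: formaldehyde fixation, Hoechst nuclear stain, 10x automated fluorescence imaging; read-out: nuclear-to-cytoplasmic GR-EGFP distribution per well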
The depositor's hits bear a star; x = no result shown. Shown is part of a subset that was picked to be rich in hits.

SMILES	p-CIP stab down	CHOP inh	Beta2AR agonist	CHOP UPR activ	XBP1 UPR activ	Dynein cargo inh
Cc1ccc(O)c(N=Nc2ccccc2)n1	x	-9	-8	-2	-7	x
CCOC(=O)c1nnc(-c2cccs2)nc1Oc1ccccc1C(=O)OC	-20	-1	10	1	4	-1
O=C(c1ccc(Cl)c(S(=O)(=O)N2CCCCCC2)c1)N1CCN(c2ccccc2O)CC1	-11	31	1	1	-3	-0.35
Cc1ccccc1NS(=O)(=O)c1ccc(C(=O)NCCCN2CCCC2=O)cc1	x	x	-1	1	2	x
Cc1c2c(nc3ccccc13)CCC(C(C)(C)C)C2 (stereo unspecified)	20	72*	-13	4	5	1.3
CC/C(=N/Nc1ccccc1Cl)c1cnnc(-c2ccccc2)n1	-3	-4	-5	-1	3	-0.33
CCCCNC(=O)CCn1c(=O)c2ccccc2n(Cc2ccc(Cl)cc2)c1=O	-4	87*	-18	0	4	0.0082
COc1ccc(S(=O)(=O)N(C)CC(=O)Nc2ccc(C(F)(F)F)cc2)cc1Cl	-11	81*	-14	-1	-1	1.9
O=C(Nc1nccs1)[C@@H]1CC=C[C@@H]2CCN(Cc3ccccc3)C(=O)[C@@H]21	x	x	-3	1	0	x
CCOC(=O)c1cnc2c(-c3ccccc3)cnn2c1N	-2	80*	-11	6	1	1.9
CC(C)Oc1ccccc1C1CC(=O)Nc2c1c(=O)n(C)c(=O)n2C (stereo unspecified)	11	15	x	-1	0	2.2
O=C(Cc1ccc(F)cc1)Nc1nc(-c2ccc(F)c(F)c2)cs1	-4	x	15	5	-6	x
Cc1ccc(-c2csc3ncn(-n4c(C)ccc4C)c(=O)c23)o1	-6	79*	5	-1	-10	-2.5
Cc1ccc(-n2nnc3c(=O)n(CC(=O)NCC4CCCO4)cnc32)cc1 (stereo unspecified)	12	2	-8	-1	-3	-0.11
CCOC(=O)CSc1nc2nc(C)cc(C)n2n1	4	83*	5	-1	-1	-1.3
Cc1ccc(N=C2NC(=O)S/C2=C\c2ccco2)cc1	-20	100*	3	2	2	0.39
CCOc1cc(/C=N/NC(=O)COc2ccc(Cl)cc2)ccc1OS(=O)(=O)c1ccccc1	-32	81*	4	2	2	-0.58
Cc1ccc(C(C)C)c(OCc2ccc(C(=O)N/N=C/c3cccc(O)c3O)cc2)c1	0	107*	21	x	x	-0.27
Cc1ccc(S(=O)(=O)N2CCN(C(=O)N(C)C)CC2)cc1C	3	22	2	-2	-6	1.4
CCOC(=O)c1c(NC(=O)COC(=O)C2CC2C)sc(C)c1C (stereo unspecified)	14	70*	5	1	1	-0.1
CCOc1ccc(C(=O)NCc2ccco2)cc1Cl	-15	x	13	2	-5	x
Cc1occc1C(=O)Nc1sc2c(c1C(N)=O)CCC(C(C)(C)C)C2 (stereo unspecified)	-4	59	13	2	0	1.1
O=C(O)C(c1ccccc1)C(O)C1CCCC1 (stereo unspecified)	x	x	0	x	x	x
N#CCN1CCN(CC(=O)Nc2ccc(OCc3ccccc3)cc2)CC1	-5	23	42*	0	0	0.0038
CCOC(=O)c1nnn(-c2nonc2N)c1C	-10	17	0	-1	-3	-0.79
SMILES	p-CIP stab down	CHOP inh	Beta2AR agonist	CHOP UPR activ	XBP1 UPR activ	Dynein cargo inh
COc1ccc(C(=O)N/C(=C/c2cccs2)c2nc3ccccc3[nH]2)cc1OC	-8	-8	-3	0	-2	-0.58
CN(C)c1ccc(N/C=C/C(=O)c2ccccc2)cc1	-4	81*	2	-8	-5	-0.8
CCN(CC)CC(=O)Nc1ccc(-c2ccc(NC(=O)CN(CC)CC)c(OC)c2)cc1OC	-4	21	0	4	-2	-0.27
Cc1ccccc1OCCCN1C(=O)C(=O)c2cccc(C)c21	-2	107*	10	0	-1	-0.87
O=C(Nc1ccc(OC(F)(F)F)cc1)Nc1cccc([N+](=O)[O-])c1	-3	106*	11	4	11	-0.79
Cc1cc2c(N=NC(=O)C3CC3c3ccccc3)c(O)[nH]c2cc1Br (stereo unspecified)	-9	71*	0	0	-3	-0.77
C[C@H](NC(=O)/C(C#N)=C/c1ccc(O)c(O)c1)c1ccccc1	x	7	x	x	x	x
O=C1SC(SCc2ccccc2Cl)=N/C1=C\c1ccc(C(=O)O)cc1	9	82*	3	1	9	0.033
CCN=C1SC(C(=O)Nc2cc(Cl)cc(Cl)c2)CC(=O)N1CC (stereo unspecified)	3	75*	9	0	1	2.1
CCOC(=O)c1ccc(CNCc2ccc(Br)cc2)cc1	-3	51	11	0	-2	0.2
COc1cc(OC)c(-c2nc3ccccc3s2)cc1OC	-14	72*	6	1	-2	-0.79
CC(C)(C)c1ccc(NC(=O)COc2ccc(-n3ccnc3)cc2)cc1	-13	74*	-3	2	-8	-0.52
CCCC1CCc2c(c3ccccc3[nH]c2=O)O1 (stereo unspecified)	-6	76*	-5	1	4	1.3
O=C(Nc1ccc(S(=O)(=O)Nc2nccs2)cc1)c1nn(-c2ccccc2)ccc1=O	5	x	58*	-3	-5	x
CCCCc1ccc(NC(=S)NCc2cccs2)cc1	-4	85*	1	0	-1	-0.79
COc1ccc2nc(N3CCN(C(=O)C4COc5ccccc5O4)CC3)sc2c1 (stereo unspecified)	x	x	3	3	4	x
c1ccc(Nc2nn[nH]n2)cc1	6	82*	-7	-3	-1	0.18
Cc1cc2ncn(C(=O)c3ccc(F)cc3)c2cc1C	-3	x	-4	2	-3	x
O=C(O)c1ccc(-n2cc(-c3cc4ccccc4oc3=O)[nH]c2=S)cc1	16	-26	-8	x	x	0.95
Cc1cc(C)cc(NC(=O)Nc2ccc3c(c2)N(C)C(=O)CS3)c1	-10	87*	18	0	-4	-1.2
